These results are taken from ChEMBL document CHEMBL4373697, “Cyclization of RGD Peptides by Suzuki-Miyaura Cross-Coupling” (J Med Chem, 2019).

Data set [1] addresses T1, Integrin alpha-V/beta-3 (Homo sapiens, UniProt P05106+P06756). Nature of the data set: Binding affinity to integrin alphavbeta3 receptor in human WM115 cells assessed as inhibition of cell adhesion to vitronectin after 0.5 hr by fluorescence assay. It is filed as cell-based.
Data set [2] addresses T1, Integrin alpha-V/beta-3. Briefly: Inhibition of human vitronectin binding to human integrin alphavbeta3 receptor after 1 hr by ELISA. It is filed as protein-complex assay. A general note: ELISA stands for enzyme-linked immunosorbent assay.
For another data set, the target named is Integrin alpha-5/beta-1 (Homo sapiens, UniProt P05556+P08648). Briefly: Inhibition of human fibronectin binding to human integrin alpha5beta1 incubated for 1 hr by ELISA. It is filed as protein-complex assay.
The target of data set [3] is Integrin alpha-IIb/beta-3 (Homo sapiens, UniProt P05106+P08514). Nature of the data set: Inhibition of human fibronectin binding to human Integrin alpha2b beta3 receptor incubated for 1 hr by ELISA. It is filed as protein-complex assay.
Data set [4] in a line: Half-life in human plasma at 500 uM incubated for 24 hrs and measured up to 24 hrs by LC-MS analysis. The format is ADME, cell-free. Put shortly: (§1)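 Compound from DMSO stock (final DMSO ≤1%) in human citrate plasma, pH 7.5, incubated at 37 °C, 400 rpm, for 24 h. Aliquots were taken at 0, 1, 3, 6, 8 and 24 h and quenched with cold acetonitrile containing warfarin (50 µM final) as internal standard, then centrifuged. Supernatant was run by LC-MS; UV peak area was compared with the internal standard.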

A short description of data set [5]: Half-life in human plasma at 250 uM incubated for 24 hrs and measured up to 24 hrs by LC-MS analysis. It is filed as ADME, cell-free. Put shortly:
as §1

Structures are written as SMILES. pIC50: −log10 of the molar value. Some results are limits rather than exact numbers.

Chain of Integrin alpha-IIb/beta-3 (P05106 27-788 limits assumed): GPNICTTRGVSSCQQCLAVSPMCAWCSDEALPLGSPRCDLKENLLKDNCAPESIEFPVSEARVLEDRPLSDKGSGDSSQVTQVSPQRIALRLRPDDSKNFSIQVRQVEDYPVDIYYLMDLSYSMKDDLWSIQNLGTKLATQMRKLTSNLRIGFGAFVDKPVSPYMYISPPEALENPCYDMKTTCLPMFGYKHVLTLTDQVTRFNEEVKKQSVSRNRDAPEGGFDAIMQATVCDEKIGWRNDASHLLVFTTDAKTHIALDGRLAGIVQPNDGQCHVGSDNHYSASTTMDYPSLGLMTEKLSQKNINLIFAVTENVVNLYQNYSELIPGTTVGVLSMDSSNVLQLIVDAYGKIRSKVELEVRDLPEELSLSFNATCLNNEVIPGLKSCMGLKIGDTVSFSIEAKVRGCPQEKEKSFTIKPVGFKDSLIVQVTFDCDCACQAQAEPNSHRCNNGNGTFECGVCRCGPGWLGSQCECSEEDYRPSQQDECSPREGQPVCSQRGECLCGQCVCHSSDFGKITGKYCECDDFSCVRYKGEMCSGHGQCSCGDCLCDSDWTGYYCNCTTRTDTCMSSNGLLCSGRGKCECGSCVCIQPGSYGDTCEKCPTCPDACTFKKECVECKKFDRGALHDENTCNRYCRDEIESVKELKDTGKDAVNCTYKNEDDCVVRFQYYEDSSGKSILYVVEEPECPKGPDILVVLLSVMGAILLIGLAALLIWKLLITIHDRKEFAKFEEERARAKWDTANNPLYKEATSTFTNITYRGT
Chain of Integrin alpha-IIb/beta-3 (P08514 32-887 limits assumed): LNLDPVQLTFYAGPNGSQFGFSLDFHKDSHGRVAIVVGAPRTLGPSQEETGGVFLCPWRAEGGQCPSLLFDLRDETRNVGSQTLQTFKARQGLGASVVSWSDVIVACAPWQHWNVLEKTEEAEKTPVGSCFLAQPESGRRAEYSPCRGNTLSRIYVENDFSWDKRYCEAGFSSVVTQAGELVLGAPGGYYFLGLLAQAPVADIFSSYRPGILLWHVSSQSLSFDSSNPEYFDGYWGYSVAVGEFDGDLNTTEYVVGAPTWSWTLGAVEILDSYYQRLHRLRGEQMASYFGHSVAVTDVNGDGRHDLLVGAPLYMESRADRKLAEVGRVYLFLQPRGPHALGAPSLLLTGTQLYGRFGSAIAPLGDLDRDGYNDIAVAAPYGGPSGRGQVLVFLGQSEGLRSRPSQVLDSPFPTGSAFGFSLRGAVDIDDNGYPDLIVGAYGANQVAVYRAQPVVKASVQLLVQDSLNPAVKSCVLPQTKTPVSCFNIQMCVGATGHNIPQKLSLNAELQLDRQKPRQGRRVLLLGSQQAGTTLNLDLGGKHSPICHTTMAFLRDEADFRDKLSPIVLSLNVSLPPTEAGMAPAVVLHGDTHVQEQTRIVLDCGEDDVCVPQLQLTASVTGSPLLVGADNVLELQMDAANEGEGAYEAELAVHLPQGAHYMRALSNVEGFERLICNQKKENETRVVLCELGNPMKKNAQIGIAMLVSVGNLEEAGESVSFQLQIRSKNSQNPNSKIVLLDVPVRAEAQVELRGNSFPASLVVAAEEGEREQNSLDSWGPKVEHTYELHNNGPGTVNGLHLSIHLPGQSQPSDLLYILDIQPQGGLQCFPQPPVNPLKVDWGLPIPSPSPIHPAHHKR
Chain of Integrin alpha-IIb/beta-3 (P08514 891-1039 limits assumed): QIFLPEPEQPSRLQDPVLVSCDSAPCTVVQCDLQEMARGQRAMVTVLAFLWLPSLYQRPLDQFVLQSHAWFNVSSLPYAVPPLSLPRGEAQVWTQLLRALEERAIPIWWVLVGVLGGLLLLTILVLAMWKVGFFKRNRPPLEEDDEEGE
T1 sequence (P05106 27-788 limits assumed): as the sequence (P05106 27-788 limits assumed) above
T1 sequence (P06756 31-889 limits assumed): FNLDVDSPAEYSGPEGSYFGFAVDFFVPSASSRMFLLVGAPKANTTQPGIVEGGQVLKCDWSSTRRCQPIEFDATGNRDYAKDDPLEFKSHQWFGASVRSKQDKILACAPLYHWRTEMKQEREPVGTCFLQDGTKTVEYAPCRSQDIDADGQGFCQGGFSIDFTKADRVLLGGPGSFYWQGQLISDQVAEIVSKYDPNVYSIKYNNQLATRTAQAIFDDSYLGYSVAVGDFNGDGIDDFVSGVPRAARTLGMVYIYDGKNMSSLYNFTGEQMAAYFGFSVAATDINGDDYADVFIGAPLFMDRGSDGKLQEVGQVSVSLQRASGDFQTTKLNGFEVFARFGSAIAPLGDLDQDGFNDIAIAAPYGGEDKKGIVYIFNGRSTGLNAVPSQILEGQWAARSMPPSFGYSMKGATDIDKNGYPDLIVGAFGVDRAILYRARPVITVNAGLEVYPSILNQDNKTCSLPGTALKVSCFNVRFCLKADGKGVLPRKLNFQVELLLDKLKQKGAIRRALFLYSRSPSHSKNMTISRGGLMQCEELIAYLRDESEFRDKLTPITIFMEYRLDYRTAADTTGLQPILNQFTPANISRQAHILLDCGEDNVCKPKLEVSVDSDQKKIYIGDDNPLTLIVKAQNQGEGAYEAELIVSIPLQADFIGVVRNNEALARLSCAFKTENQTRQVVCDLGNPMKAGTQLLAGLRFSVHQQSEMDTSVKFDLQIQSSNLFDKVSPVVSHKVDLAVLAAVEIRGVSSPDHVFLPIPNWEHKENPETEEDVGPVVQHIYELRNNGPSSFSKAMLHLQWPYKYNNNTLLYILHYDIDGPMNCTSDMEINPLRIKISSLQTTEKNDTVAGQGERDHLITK
T1 sequence (P06756 891-1048 limits assumed): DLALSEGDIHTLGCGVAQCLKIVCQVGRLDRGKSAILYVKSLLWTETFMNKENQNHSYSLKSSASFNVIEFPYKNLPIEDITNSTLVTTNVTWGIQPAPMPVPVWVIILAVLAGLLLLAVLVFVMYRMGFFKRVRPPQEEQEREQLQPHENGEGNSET
Chain of Integrin alpha-5/beta-1 (P05556 21-798 limits assumed): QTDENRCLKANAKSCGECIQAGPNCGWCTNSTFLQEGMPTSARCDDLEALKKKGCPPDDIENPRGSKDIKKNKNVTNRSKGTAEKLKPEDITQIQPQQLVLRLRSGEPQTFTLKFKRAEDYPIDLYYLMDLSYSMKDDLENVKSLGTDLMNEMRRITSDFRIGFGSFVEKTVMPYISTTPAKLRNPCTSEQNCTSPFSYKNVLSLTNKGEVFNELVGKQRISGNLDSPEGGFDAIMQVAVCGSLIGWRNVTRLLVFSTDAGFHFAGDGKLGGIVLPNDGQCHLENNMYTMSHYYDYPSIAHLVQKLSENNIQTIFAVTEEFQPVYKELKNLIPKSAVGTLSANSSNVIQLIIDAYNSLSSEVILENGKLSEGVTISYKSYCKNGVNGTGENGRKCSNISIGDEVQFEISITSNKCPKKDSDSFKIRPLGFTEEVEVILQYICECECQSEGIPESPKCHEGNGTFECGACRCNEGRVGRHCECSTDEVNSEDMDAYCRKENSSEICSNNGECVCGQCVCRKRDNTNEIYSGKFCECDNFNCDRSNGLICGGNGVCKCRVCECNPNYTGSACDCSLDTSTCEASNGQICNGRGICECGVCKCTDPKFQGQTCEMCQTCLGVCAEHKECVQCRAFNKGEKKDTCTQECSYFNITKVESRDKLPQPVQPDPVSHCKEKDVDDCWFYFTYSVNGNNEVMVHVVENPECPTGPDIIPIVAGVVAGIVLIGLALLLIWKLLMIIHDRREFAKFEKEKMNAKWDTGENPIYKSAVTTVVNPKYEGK
Chain of Integrin alpha-5/beta-1 (P08648 42-894 limits assumed): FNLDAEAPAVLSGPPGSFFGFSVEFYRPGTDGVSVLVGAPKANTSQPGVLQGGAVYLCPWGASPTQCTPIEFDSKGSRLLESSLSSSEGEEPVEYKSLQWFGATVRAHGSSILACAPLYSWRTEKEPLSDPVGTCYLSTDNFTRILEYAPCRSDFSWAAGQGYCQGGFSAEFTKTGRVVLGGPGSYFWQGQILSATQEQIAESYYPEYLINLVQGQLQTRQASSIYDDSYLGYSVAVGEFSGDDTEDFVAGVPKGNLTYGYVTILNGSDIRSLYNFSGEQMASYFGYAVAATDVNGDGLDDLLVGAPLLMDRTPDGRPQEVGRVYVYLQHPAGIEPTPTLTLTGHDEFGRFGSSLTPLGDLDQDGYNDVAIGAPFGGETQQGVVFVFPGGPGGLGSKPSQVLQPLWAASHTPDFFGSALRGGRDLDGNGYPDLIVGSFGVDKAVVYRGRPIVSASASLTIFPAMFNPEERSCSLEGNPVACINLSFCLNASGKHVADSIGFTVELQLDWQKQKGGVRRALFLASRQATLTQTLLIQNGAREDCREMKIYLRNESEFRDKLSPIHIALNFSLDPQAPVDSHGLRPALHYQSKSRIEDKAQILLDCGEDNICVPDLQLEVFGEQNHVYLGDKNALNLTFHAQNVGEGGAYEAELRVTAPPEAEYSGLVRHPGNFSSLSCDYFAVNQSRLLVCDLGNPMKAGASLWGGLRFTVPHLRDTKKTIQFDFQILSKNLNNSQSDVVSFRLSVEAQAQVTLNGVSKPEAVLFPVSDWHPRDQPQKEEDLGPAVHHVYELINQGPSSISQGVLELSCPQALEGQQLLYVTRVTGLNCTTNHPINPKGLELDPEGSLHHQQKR
Chain of Integrin alpha-5/beta-1 (P08648 895-1049 limits assumed): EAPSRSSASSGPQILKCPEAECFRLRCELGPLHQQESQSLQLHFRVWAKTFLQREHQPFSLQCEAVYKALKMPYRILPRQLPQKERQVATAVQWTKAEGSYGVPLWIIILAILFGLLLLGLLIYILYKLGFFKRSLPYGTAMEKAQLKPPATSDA

Consider `CN1C(=O)[C@H](CC(=O)O)NC(=O)CNC(=O)[C@H](CCCNC(=N)N)NC(=O)c2ccc(cc2)-c2cccc3c(c[nH]c23)C[C@@H]1C(N)=O`, for which the pIC50 was less than 3.30 at Integrin alpha-V/beta-3 [1], 6.27 at Integrin alpha-V/beta-3 [2] and less than 5.00 on Integrin alpha-5/beta-1.
For the compound `CN1C(=O)[C@H](Cc2ccccc2)NC(=O)[C@H](CC(=O)O)NC(=O)CNC(=O)[C@H](CCCNC(=N)N)NC(=O)c2ccccc2-c2cccc3c(c[nH]c23)C[C@@H]1C(N)=O`, the figures for the pIC50 at Integrin alpha-V/beta-3 [1], at Integrin alpha-V/beta-3 [2] and at Integrin alpha-5/beta-1 were 3.80, 7.19 and 8.72, respectively.
On to `N=C(N)NCCC[C@@H]1NC(=O)c2cccc(c2)-c2cccc3c(c[nH]c23)C[C@@H](C(N)=O)NC(=O)[C@@H](Cc2ccccc2)NC(=O)[C@H](CC(=O)O)NC(=O)CNC1=O`, for which the pIC50 on Integrin alpha-V/beta-3 [1] is less than 3.30; at Integrin alpha-V/beta-3 [2], 7.19; at Integrin alpha-5/beta-1 it was 6.01.
Consider `N=C(N)NCCC[C@@H]1NC(=O)c2cccc(c2)-c2cccc3c(c[nH]c23)C[C@@H](C(N)=O)NC(=O)[C@H](CC(=O)O)NC(=O)CNC1=O`, for which the pIC50 at Integrin alpha-V/beta-3 [1] was less than 3.30; on Integrin alpha-V/beta-3 [2], 7.72; at Integrin alpha-5/beta-1 it was 5.10.
The like results for `N=C(N)NCCC[C@@H]1NC(=O)c2ccc(cc2)-c2cccc3c(c[nH]c23)C[C@@H](C(N)=O)NC(=O)[C@@H](Cc2ccccc2)NC(=O)[C@H](CC(=O)O)NC(=O)CNC1=O` were, in that order, less than 3.30, 6.24 and 5.25.
For the compound `CN1C(=O)[C@H](Cc2ccccc2)NC(=O)[C@H](CC(=O)O)NC(=O)CNC(=O)[C@H](CCCNC(=N)N)NC(=O)CCCCCc2cccc3c(c[nH]c23)C[C@@H]1C(N)=O`, the pIC50 at Integrin alpha-V/beta-3 [1] was less than 3.30; on Integrin alpha-V/beta-3 [2] it was 7.41; at Integrin alpha-5/beta-1, 6.38.
Take `CN1C(=O)[C@H](Cc2ccccc2)NC(=O)[C@H](CC(=O)O)NC(=O)CNC(=O)[C@H](CCCNC(=N)N)NC(=O)c2ccc(cc2)-c2cccc3c(c[nH]c23)C[C@@H]1C(N)=O`: the pIC50 was 4.95 on Integrin alpha-V/beta-3 [1], 7.64 at Integrin alpha-V/beta-3 [2], 6.08 at Integrin alpha-5/beta-1 and less than 5.00 in data set [3].
Regarding `CN1C(=O)[C@H](Cc2ccccc2)NC(=O)[C@H](CC(=O)O)NC(=O)CNC(=O)[C@H](CCCNC(=N)N)NC(=O)CCCc2cccc3c(c[nH]c23)C[C@@H]1C(N)=O`, the results for the pIC50 on Integrin alpha-V/beta-3 [1], on Integrin alpha-V/beta-3 [2] and on Integrin alpha-5/beta-1 were less than 3.30, 7.47 and 6.81, respectively.
Turning to `CN1C(=O)[C@@H](Cc2ccccc2)NC(=O)[C@H](CC(=O)O)NC(=O)CNC(=O)[C@H](CCCNC(=N)N)NC(=O)c2ccc(cc2)-c2cccc3c(c[nH]c23)C[C@H]1C(N)=O`, the figures for the pIC50 at Integrin alpha-V/beta-3 [1], at Integrin alpha-V/beta-3 [2] and at Integrin alpha-5/beta-1 were less than 3.30, 7.02 and 5.67, respectively.
As to `N=C(N)NCCC[C@@H]1NC(=O)c2ccc(cc2)-c2cccc3c(c[nH]c23)C[C@@H](C(N)=O)NC(=O)[C@H](CC(=O)O)NC(=O)CNC1=O`, the results for the negative-log IC50 (pIC50) at Integrin alpha-V/beta-3 [1], on Integrin alpha-V/beta-3 [2] and at Integrin alpha-5/beta-1 were less than 3.30, 6.31 and 5.44, respectively.
With `CN1C(=O)[C@H](Cc2ccccc2)NC(=O)[C@H](CC(=O)O)NC(=O)CNC(=O)[C@H](CCCNC(=N)N)NC(=O)CCc2cccc3c(c[nH]c23)C[C@@H]1C(N)=O`, the pIC50 on Integrin alpha-V/beta-3 [1] was 3.60; on Integrin alpha-V/beta-3 [2], 7.89; at Integrin alpha-5/beta-1, 6.49; in data set [3], 5.30.
As for `CN1C(=O)[C@H](Cc2ccccc2)NC(=O)[C@H](CC(=O)O)NC(=O)CNC(=O)[C@H](CCCNC(=N)N)NC(=O)c2ccc(cc2)-c2ccc3c(c[nH]c3c2)C[C@@H]1C(N)=O`, the pIC50 at Integrin alpha-V/beta-3 [1] is 3.61; on Integrin alpha-V/beta-3 [2] it was 7.83; on Integrin alpha-5/beta-1 it was 5.57; in data set [3] it was less than 5.00.
Consider `CN1C(=O)[C@H](Cc2ccccc2)NC(=O)[C@H](CC(=O)O)NC(=O)CNC(=O)[C@H](CCCNC(=N)N)NC(=O)c2cccc(c2)-c2cccc3c(c[nH]c23)C[C@@H]1C(N)=O`, for which the pIC50 at Integrin alpha-V/beta-3 [1] is 5.03; on Integrin alpha-V/beta-3 [2], 7.86 to 8.27; on Integrin alpha-5/beta-1, 6.26; in data set [3] it was 5.24. In data set [4], this compound displayed a half-life at 500 µM of more than 1440 min.
In the case of `CN1C(=O)[C@H](CC(=O)O)NC(=O)CNC(=O)[C@H](CCCNC(=N)N)NC(=O)c2ccc(cc2)-c2cccc3c(c[nH]c23)C[C@H]1C(N)=O`, the pIC50 at Integrin alpha-V/beta-3 [1] was less than 3.30; on Integrin alpha-V/beta-3 [2] it was 6.62; on Integrin alpha-5/beta-1 it was less than 5.00.
`CCN(CC)CCOC(=O)c1ccc(N)cc1` [PROCAINE] gave a half-life at 250 µM in data set [5] of 30 min.
For `N=C(N)NCCC[C@@H]1NC(=O)c2ccc(cc2)-c2cccc3c(c[nH]c23)C[C@H](C(N)=O)NC(=O)[C@H](CC(=O)O)NC(=O)CNC1=O`, the negative-log IC50 (pIC50) was less than 3.30 on Integrin alpha-V/beta-3 [1], 7.38 on Integrin alpha-V/beta-3 [2], 5.23 on Integrin alpha-5/beta-1 and less than 5.00 in data set [3].
For `CN1C(=O)[C@H](Cc2ccccc2)NC(=O)[C@H](CC(=O)O)NC(=O)CNC(=O)[C@H](CCCNC(=N)N)NC(=O)CCCCc2cccc3c(c[nH]c23)C[C@@H]1C(N)=O`, the results for the pIC50 at Integrin alpha-V/beta-3 [1], on Integrin alpha-V/beta-3 [2] and on Integrin alpha-5/beta-1 were less than 3.30, 7.44 and 6.25, respectively.
Turning to `N=C(N)NCCC[C@@H]1NC(=O)c2ccc(cc2)-c2cccc3c(c[nH]c23)C[C@H](C(N)=O)NC(=O)[C@H](Cc2ccccc2)NC(=O)[C@H](CC(=O)O)NC(=O)CNC1=O`, the pIC50 is 4.29 at Integrin alpha-V/beta-3 [1], 7.75 on Integrin alpha-V/beta-3 [2], 5.03 on Integrin alpha-5/beta-1 and less than 5.00 in data set [3].
Turning to `N=C(N)NCCC[C@@H]1NC(=O)c2ccc(cc2)-c2ccc3c(c[nH]c3c2)C[C@H](C(N)=O)NC(=O)[C@H](Cc2ccccc2)NC(=O)[C@H](CC(=O)O)NC(=O)CNC1=O`, the figures for the pIC50 on Integrin alpha-V/beta-3 [1], on Integrin alpha-V/beta-3 [2] and at Integrin alpha-5/beta-1 were 3.51, 7.23 and less than 5.00, respectively.

The term pIC50 denotes the negative decadic logarithm of the IC50, by convention in mol/L. Usually half-life stands for the time needed for the level to fall by half in the phase considered.
